From the RNAGym collection of RNA variant scans (doi:10.1038/s41586-018-0170-7) come the findings set out here.

Sequences and labels used below:
B1: tRNA (parent)
chain: GUUCCGUUGGCGUAAUGGUAACGCGUCUCCCUCCUAAGGAGAAGACUGCGGGUUCGAGUCCCGUACGGAACG

The variants in this series derive from B1. Kind of series: yeast fitness, log relative to wild type (ln ratio); higher = fitter; tRNA-Arg(CCU), competitive growth, 37 C, 1 M NaCl. The essentials:
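Fitness is the natural log of a genotype's generation count divided by that of the wild type. A combinatorial library of tRNA-Arg(CCU) variants sat on a HIS3 centromeric plasmid in BY4742 lacking the chromosomal gene, from two independent transformations. Pools grew 4 generations in SC-HIS at 30 °C, then ~6.5 generations (~26.5 h) in SC-HIS 1M NaCl at 37 °C, with three outputs per input. Generations came from OD-scaled log2 output/input frequency, inverse-variance weighted across replicates, with variants counted by 125 bp paired-end Illumina sequencing.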
As for G1A U2G G6U C27U C46U A70U C71U, the “yeast fitness (ln)” value is -0.242.
Turning to C27U C46U A70G, the “yeast fitness (ln)” value was -0.029.
For the variant G1A U2C C27U C46U C66A A69G A70G C71U, the “yeast fitness (ln)” value was -0.294.
The result for G1A U2C A43C C66U A69G A70U C71U reads -0.279; that for G6U C27U A43C C46U C66U A70U C71U, -0.467; that for U2C G6U C27U C66U A70G, -0.215.
With U2C C66A, the “yeast fitness (ln)” value worked out at 0.0749.
The figure for G1A C66U A70U is -0.105.
For the variant A43C C46U A70G C71U, the “yeast fitness (ln)” value is -0.168.
With G1A G6A C27U A43C A69G C71U, the “yeast fitness (ln)” value is -0.598.
For G6U C27U C46U C66A, the “yeast fitness (ln)” value was -0.00348.
For C46U C66U A69G A70G C71U, the “yeast fitness (ln)” value was -0.084.
With U2C G6A A43C C46U C66U A69G A70U C71U, the “yeast fitness (ln)” value was -0.319.
For the variant G1A U2C G6A A43C C66U A70U C71U, the “yeast fitness (ln)” value was -0.301.
As to C46U C66U A69G A70U, the “yeast fitness (ln)” value is -0.0707.
For U2G G6U C46U C66U A70U C71U, the “yeast fitness (ln)” value was -0.643.
The figure for U2C G6A C27U A70G is -0.167; for G6A C46U C66U A69G it is -0.0205.
In the case of G1A U2G G6A A43C C66U A70U, the “yeast fitness (ln)” value is -0.434.
As to C27U C46U C66A C71U, the “yeast fitness (ln)” value is -0.0951.
The figure for G1A C46U C66A A69G A70G C71U is -0.178; for G1A A43C A69G A70G it is -0.11.
The result for G1A U2G G6A C46U A70G reads -0.176; that for G1A U2G G6A C27U A43C C66A A69G A70G C71U, -0.351.
Regarding G6A A43C C66U A70G C71U, the “yeast fitness (ln)” value was -0.26.
The figure for U2G G6U A43C C66U A69G C71U is -0.408; for U2G C66A A70U it is -0.157.
Regarding G1A U2C G6A C46U C66U A69G A70U C71U, the “yeast fitness (ln)” value is -0.339.
For the variant G1A U2G C27U A70U C71U, the “yeast fitness (ln)” value was -0.0262.
For the variant C27U C46U C66U A69G A70U, the “yeast fitness (ln)” value was -0.104.
In the case of C46U C66A A69G A70U C71U, the “yeast fitness (ln)” value was -0.282.
In the case of G1A U2G G6U C27U A69G A70G C71U, the “yeast fitness (ln)” value is -0.448.
The result for G1A G6U C66U A69G C71U reads -0.312; that for U2G C46U C66U A69G A70G, -0.174.
The result for U2G G6A C46U C66U A69G A70G reads -0.442; that for G1A U2C G6U C27U A43C A69G A70U C71U, -0.282; that for G1A C46U C66U A69G, -0.202.
G1A G6U A70U C71U: the “yeast fitness (ln)” value is -0.213.
As for G1A U2G G6U C27U A43C C46U C66U A69G A70G, the “yeast fitness (ln)” value is -0.476.
With G1A U2G G6A C27U A43C C46U A70U, the “yeast fitness (ln)” value was -0.215.
Regarding U2C G6A C27U A43C C46U A69G C71U, the “yeast fitness (ln)” value was -0.113.
Regarding G1A U2G G6U C27U C46U A70G, the “yeast fitness (ln)” value was -0.274.
With U2G G6A A43C C46U C66A C71U, the “yeast fitness (ln)” value is -0.153.
The result for G1A U2C A43C C46U A69G C71U reads -0.175.
G1A U2G G6A C66U A70G C71U: the “yeast fitness (ln)” value is -0.578.
In the case of C27U C66U A70G, the “yeast fitness (ln)” value was -0.116.
With G6U A43C C46U A70G C71U, the “yeast fitness (ln)” value was -0.256.
Regarding G1A U2G G6A C46U C66U A69G A70U C71U, the “yeast fitness (ln)” value was -0.141.
Regarding U2G G6U C27U C66U C71U, the “yeast fitness (ln)” value was -0.31.
In the case of U2C G6A A43C C46U C66A C71U, the “yeast fitness (ln)” value was -0.127.
Consider G1A G6U C27U C46U C66A C71U, for which the “yeast fitness (ln)” value was -0.0536.
The result for A69G A70U reads -0.0431; that for G6U C66A C71U, -0.0261; that for U2C C46U A69G A70G, -0.016.
The result for U2G G6U C46U C66U reads -0.131.
Regarding G6U C66A A69G, the “yeast fitness (ln)” value is 0.00209.
As for U2C C27U A43C C66U A69G A70G C71U, the “yeast fitness (ln)” value was -0.288.
For U2C G6U C66U A70G C71U, the “yeast fitness (ln)” value is -0.0593.
Consider U2G G6A A43C C46U C66U A69G A70U, for which the “yeast fitness (ln)” value is -0.0409.
For U2C C27U A43C C46U C66A A69G C71U, the “yeast fitness (ln)” value is -0.41.
For the variant G1A U2G G6A C27U A43C C46U C66U A70U C71U, the “yeast fitness (ln)” value was -0.645.
Consider G1A G6A C27U A70G, for which the “yeast fitness (ln)” value is -0.34.
U2G G6U A70G C71U: the “yeast fitness (ln)” value was -0.173.
In the case of G1A C27U C66A C71U, the “yeast fitness (ln)” value is -0.159.
The result for U2C G6U C66U A70G reads -0.0259; that for G6A C27U A43C C46U C66U A70G, -0.193.
The result for U2C G6A C27U C46U C66U A70G reads -0.0278; that for G1A U2G G6U C27U C46U C66U A69G A70U C71U, -0.462; that for G1A G6U A43C C46U C66U A69G A70G C71U, -0.333.
On to G1A G6U C46U A70U, for which the “yeast fitness (ln)” value is -0.14.
On to G6U C46U C66A A69G C71U, for which the “yeast fitness (ln)” value is -0.0515.
Regarding G6A A43C A69G A70G, the “yeast fitness (ln)” value was -0.26.
Take G6U C27U C66A A69G A70G: the “yeast fitness (ln)” value is -0.35.
For the variant G1A C46U A69G A70U, the “yeast fitness (ln)” value is -0.0206.
With A43C C66A A69G C71U, the “yeast fitness (ln)” value was -0.226.
On to U2C G6U A43C C66A C71U, for which the “yeast fitness (ln)” value was -0.0984.
Consider G6U C27U A70U C71U, for which the “yeast fitness (ln)” value is -0.27.
Consider U2G G6U C66A A70U, for which the “yeast fitness (ln)” value worked out at 0.00254.
Regarding U2C C66A C71U, the “yeast fitness (ln)” value was -0.0382.
For the variant U2C C27U C46U C66A A69G A70U C71U, the “yeast fitness (ln)” value was -0.387.
For the variant U2C G6A A70G C71U, the “yeast fitness (ln)” value was -0.105.
For the variant G6A C27U C66A A69G A70U, the “yeast fitness (ln)” value is -0.243.
G1A A43C C46U A70U C71U: the “yeast fitness (ln)” value is -0.116.
Regarding G1A C46U C66U A69G A70G, the “yeast fitness (ln)” value is -0.134.
